Reference: ChEMBL document CHEMBL3745671, “Discovery of N-[5-(6-Chloro-3-cyano-1-methyl-1H-indol-2-yl)-pyridin-3-ylmethyl]-ethanesulfonamide, a Cortisol-Sparing CYP11B2 Inhibitor that Lowers Aldosterone in Human Subjects” (J Med Chem, 2015)
The source made the active and inactive calls. No cut-off for these calls is given here.

Experiments:
[1] = Clearance in continuous angiotensin-2 infusion Sprague-Dawley rat model at 3 mg/kg, po and 1 mg/kg, iv; assay type: ADME, organism-based; details: in vivo
[2] = Cmax in healthy human at 100 mg/kg, po bid; assay type: ADME, organism-based; parameters: dose 100 mg/kg, route oral; details: in vivo
Method in brief: (§1)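 Double-blind, randomized, placebo-controlled study in healthy male and female volunteers aged 18-63 on a restricted sodium/potassium diet. Oral bid doses of 30, 60, 100 or 200 mg, drug:placebo 5:2. N per dose 10–17. AUCtau, Cmax and median Tmax reported; dose-normalized values are AUCtau/dose and Cmax/dose.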

Homo sapiens [3] = test: Dose normalized Cmax in healthy human at 200 mg/kg, po bid; assay type: ADME, organism-based; details: in vivo; method in brief: as §1
Homo sapiens [4] = test: Dose normalized AUCtau in healthy human at 200 mg/kg, po bid; assay type: ADME, organism-based; details: in vivo; method in brief: as §1
[5] = Tmax in healthy human at 100 mg/kg, po bid; assay type: ADME, organism-based; details: in vivo; method in brief: as §1
Homo sapiens [6] = test: Decrease in urinary aldosterone excretion in po dosed human administered as bid measured over 24 hrs; assay type: functional, organism-based; details: Urine
Method in brief: (§2)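 Healthy male and female volunteers, 18-63 years, restricted sodium/potassium diet; double-blind randomized placebo-controlled, oral 30, 60, 100 or 200 mg bid (drug:placebo 5:2).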

Homo sapiens [7] = test: Decrease in urinary aldosterone excretion in human at 200 mg/kg, po bid measured over 24 hrs; assay type: functional, Urine; details: in the assay text read “200 mg” for “200 mg/kg”; method in brief: as §2
Cynomolgus monkey [8] = test: Decrease in ACTH-stimulated plasma aldosterone level in po dosed chair-trained chronically cannulated cynomolgus monkey model compound administered followed by ACTH challenge for 3 hrs measured after 24 hrs by LC/MS/MS analysis; assay type: functional, organism-based; details: Macaca fascicularis
Method in brief: (§3)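 Conscious chair-trained, chronically cannulated male cynomolgus monkeys; vascular access port via Huber needle. Baseline blood (heparin) before dosing; methylcellulose suspension po at 0.03, 0.1, 0.3 or 3 mg/kg (n=3/dose) or vehicle (n=6, same animals). ACTH(1–24) 3000 ng/kg iv 3 h post-dose; sampling 0.125–1 h post-ACTH, up to 8 h, and 23.5 and 24 h. Aldosterone and cortisol by RIA; drug by LC/MS/MS (LLOQ 0.26 nmol/L, lower values set to zero).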

Plasma = test: Drug uptake in plasma of chair-trained chronically cannulated cynomolgus monkey model at 0.03 to 3 mg/kg, po compound administered followed by ACTH challenge for 3 hrs measured at 24 hrs by LC/MS/MS analysis; assay type: ADME, organism-based, Macaca fascicularis; details: in vivo; method in brief: as §3
Homo sapiens [9] = test: Decrease in plasma aldosterone level in po dosed human administered as bid measured over 24 hrs; assay type: functional, organism-based; method in brief: as §2
CYP19 (aromatase) = molecular target: T1, CYP19 (aromatase) (Homo sapiens, UniProt P11511); test: Inhibition of human CYP19 at 10 uM preincubated for 10 mins with NADPH followed by protein addition measured after 90 mins by fluorometric analysis
T1 sequence (P11511 whole entry): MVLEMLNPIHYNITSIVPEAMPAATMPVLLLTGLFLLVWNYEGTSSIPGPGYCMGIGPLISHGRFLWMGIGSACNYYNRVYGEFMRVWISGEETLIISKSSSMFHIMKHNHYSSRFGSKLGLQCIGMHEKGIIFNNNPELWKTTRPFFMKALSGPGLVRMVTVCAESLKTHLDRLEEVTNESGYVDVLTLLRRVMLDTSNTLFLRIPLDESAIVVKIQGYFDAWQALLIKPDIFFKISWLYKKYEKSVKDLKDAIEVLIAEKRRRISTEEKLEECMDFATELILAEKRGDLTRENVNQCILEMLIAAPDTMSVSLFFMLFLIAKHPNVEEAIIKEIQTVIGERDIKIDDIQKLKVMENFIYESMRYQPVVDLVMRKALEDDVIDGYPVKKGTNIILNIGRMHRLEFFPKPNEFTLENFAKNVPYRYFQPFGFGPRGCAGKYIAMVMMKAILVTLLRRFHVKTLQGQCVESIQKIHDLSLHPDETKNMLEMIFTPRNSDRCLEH

Homo sapiens [10] = test: Dose normalized AUCtau in healthy human at 30 mg/kg, po bid; assay type: ADME, organism-based; details: in vivo; method in brief: as §1
[11] = Tmax in healthy human at 200 mg/kg, po bid; assay type: ADME, organism-based; details: in vivo; method in brief: as §1
Cynomolgus monkey [12] = test: Decrease in ACTH-stimulated plasma cortisol level of chair-trained chronically cannulated cynomolgus monkey model at 0.03 to 3 mg/kg, po compound administered followed by ACTH challenge for 24 hrs by LC/MS/MS analysis; assay type: functional, organism-based; details: Macaca fascicularis; method in brief: as §3
Homo sapiens [13] = test: Toxicity in human assessed as increase in urinary 11-deoxycortisol level at 30 to 200 mg/kg, po bid measured over 24 hrs; assay type: organism-based, Urine; details: in vivo, in the assay text read “30 to 200 mg” for “30 to 200 mg/kg”; method in brief: as §2
[14] = Inhibition of CYP11B2 in cynomolgus monkey adrenal homogenates assessed as inhibition of aldosterone secretion; assay type: tissue-based, Macaca fascicularis
Method in brief: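 Cynomolgus monkey adrenal homogenates, with 11-DOC as substrate; aldosterone secretion inhibition determined as IC50.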

Homo sapiens [15] = test: Decrease in plasma aldosterone level in human at 200 mg/kg, po bid measured over 24 hrs; assay type: functional; details: in the assay text read “200 mg” for “200 mg/kg”; method in brief: as §2
Homo sapiens [16] = test: Dose normalized Cmax in healthy human at 30 mg/kg, po bid; assay type: ADME, organism-based; details: in vivo; method in brief: as §1
[17] = Cmax in healthy human at 30 mg/kg, po bid; assay type: ADME, organism-based; parameters: dose 30 mg/kg, route oral; details: in vivo; method in brief: as §1
Homo sapiens [18] = test: Dose normalized Cmax in healthy human at 100 mg/kg, po bid; assay type: ADME, organism-based; details: in vivo; method in brief: as §1
Homo sapiens [19] = test: Dose normalized AUCtau in healthy human at 60 mg/kg, po bid; assay type: ADME, organism-based; details: in vivo; method in brief: as §1
[20] = Half life in human liver microsomes after 30 mins by LC/MS/MS analysis; assay type: ADME
[21] = Half life in rat liver microsomes after 30 mins by LC/MS/MS analysis; assay type: ADME
Homo sapiens [22] = test: Dose normalized AUCtau in healthy human at 100 mg/kg, po bid; assay type: ADME, organism-based; details: in vivo; method in brief: as §1
Cynomolgus monkey [23] = test: Decrease in ACTH-stimulated plasma aldosterone level in chair-trained chronically cannulated cynomolgus monkey model at 3 mg/kg, po compound administered followed by ACTH challenge for 3 hrs measured by radioimmunoassay; parameters: scale not given: the % may be the effect or the level left
[24] = Tmax in healthy human at 60 mg/kg, po bid; assay type: ADME, organism-based; details: in vivo; method in brief: as §1
[25] = Cmax in healthy human at 60 mg/kg, po bid; assay type: ADME, organism-based; parameters: dose 60 mg/kg, route oral; details: in vivo; method in brief: as §1

For `CCS(=O)(=O)NCc1cncc(-c2c(C#N)c3ccc(Cl)cc3n2C)c1`, which clearance [1] is on record?
The clearance was 18 mL/min/kg.

What about the Cmax [2] of the same compound?
The Cmax was 173 ng/mL.

And the Cmax/dose (Homo sapiens [3])?
The Cmax/dose was 1.5 ng/mL.

And the AUC/dose (Homo sapiens [4])?
The AUC/dose was 10.9 ng·h/mL/mg.

What about the Tmax [5] of the same compound?
Its Tmax is 4 h.

What about the Activity (Homo sapiens [6]) of the same compound?
Its Activity is “Dose-dependent effect”.

And the “%max” value (Homo sapiens [7])?
Its value is 70%.

What about the Activity (Cynomolgus monkey [8]) of the same compound?
The Activity was “Dose-dependent effect”.

And the EC50 (Cynomolgus monkey [8])?
Its EC50 is 8.5 nM.

And the ED50 (Cynomolgus monkey [8]; po)?
Its ED50 is 0.061 mg/kg.

What about the Drug uptake (Plasma) of the same compound?
The Drug uptake was “Active”.

What about the Activity (Homo sapiens [9]) of the same compound?
The Activity was “Dose-dependent effect”.

And the inhibition at 1.5 h, 10 µM (CYP19 (aromatase))?
The inhibition at 1.5 h, 10 µM was 82%.

What about the AUC/dose (Homo sapiens [10]) of the same compound?
The AUC/dose was 25.6 ng·h/mL/mg.

And the Tmax [11]?
The Tmax was 4 h.

And the Activity (Cynomolgus monkey [12])?
The Activity was “inactive”.

And the Activity (Homo sapiens [13])?
The Activity was “Non-toxic”.

What about the IC50 [14] of the same compound?
The IC50 was 10 nM.

And the “%max” value (Homo sapiens [15])?
The value was 70%.

What about the Cmax/dose (Homo sapiens [16]) of the same compound?
Its Cmax/dose is 3.9 ng/mL.

And the Cmax [17]?
Its Cmax is 117 ng/mL.

And the Cmax/dose (Homo sapiens [18])?
The Cmax/dose was 1.7 ng/mL.

And the AUC/dose (Homo sapiens [19])?
The AUC/dose was 17.1 ng·h/mL/mg.

What about the half-life [20] of the same compound?
The half-life was 1.28 h.

And the half-life [21]?
The half-life was 0.467 h.

What about the AUC/dose (Homo sapiens [22]) of the same compound?
The AUC/dose was 12.7 ng·h/mL/mg.

What about the Activity (Cynomolgus monkey [23]) of the same compound?
The Activity was 95%.

What about the Tmax [24] of the same compound?
The Tmax was 3 h.

And the Cmax [25]?
The Cmax was 173 ng/mL.
